Experimental findings from ChEMBL document CHEMBL3244406, “11,12-Secoprostaglandins. 5. 8-Acetyl- or 8-(1-hydroxyethyl)-12-hydroxy-13-aryloxytridecanoic acids and sulfonamide isosteres as inhibitors of platelet aggregation” (1978) are described below.

In assay [1] the test system is Platelet. Put plainly: Inhibition of bovine collagen-induced platelet aggregation isolated from po treated Hartley guinea pig after 1 hr treatment. The assay is classed as functional. The settings on record: Cavia porcellus. The method, boiled down: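 Male Hartley guinea pigs (0.6-1.1 kg) dosed orally, suspended in 5 ml/kg EtOH-H2O Emulphor, three animals at each of three doses plus vehicle controls. Cardiac-puncture blood taken 1 h later, pooled per group, PRP spun at 200g for 10 min, platelets matched with PPP.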

Assay [2] is filed under the species Mus musculus. Put plainly: (§1) Induction of prostaglandin-like activity in CD-1 mouse ovary assessed as fold increase in [14C]-cAMP formation using ATP-[14C] substrate at 10 ug/ml after 30 mins incubation by PG assay. Format: functional. The settings on record: Female gonad. (Cyclic AMP is a second messenger, typically raised through Gs and lowered through Gi signalling.)

Assay [3] can be described thus: (§2) Induction of prostaglandin-like activity in CD-1 mouse ovary assessed as fold increase in [14C]-cAMP formation using ATP-[14C] substrate at 25 ug/ml after 30 mins incubation by PG assay. The assay is classed as functional, Female gonad.
Assay [4] is described as follows: (§3) Induction of prostaglandin-like activity in CD-1 mouse ovary assessed as fold increase in [14C]-cAMP formation using ATP-[14C] substrate at 100 ug/ml after 30 mins incubation by PG assay. The assay is classed as functional, Female gonad.
Assay [5] is described as follows: as §1. Format: functional, Female gonad.
The species entered for assay [6] is Mus musculus. Described as §2. The assay is classed as functional. The settings on record: Female gonad.
The species entered for assay [7] is Mus musculus. The description is as §3. Format: functional. The settings on record: Female gonad.
In assay [8] the test system is Platelet. As to the kind of experiment: Inhibition of bovine collagen-induced platelet aggregation isolated from ip treated Hartley guinea pig after 1 hr treatment. The assay is classed as functional. The settings on record: Cavia porcellus.

Active and inactive are the calls of the source. The rule behind the calls is not given here. A value given as a limit tells only on which side of the number the result lay.

For orientation: ED50 means the dose at which the effect has come halfway, by size or by number of responders. A higher ED50 goes with weaker potency. Take `COc1ccc(OCC(O)CCCN(CCCCCCC(=O)O)S(C)(=O)=O)cc1` (configuration not stated): the ED50 in the assay with Platelet [1] was above 10 mg/kg. Also, the result in the assay listed under Mus musculus [2] was inactive. In addition, the “fold change (FC)” value in assay [3] was determined as 3; in assay [4], 16.
In turn, `CS(=O)(=O)N(CCCCCCC(=O)O)CCCC(O)COc1ccc(F)cc1` (configuration not stated) showed an ED50 in the assay with Platelet [1] of 0.04 mg/kg. Besides, the “fold change (FC)” value is given as 2 in assay [5], 7 in assay [3] and 11 in assay [4].
Regarding `CS(=O)(=O)N(CCCCCCC(=O)O)CCCC(O)COc1ccccc1F` (configuration not stated), the 50% effect level in the assay on Platelet [1] (ED50) was put at a dose of 0.15 mg/kg. In addition, the result in the assay listed under Mus musculus [6] and in the assay listed under Mus musculus [7] was inactive.
Turning to `CC(O)C(C/C=C\CCCC(=O)O)CCCC(O)COc1ccc(F)cc1` (configuration not stated), the ED50 with Platelet [1] was 0.12 mg/kg. Besides, in the assay filed under Mus musculus [6], the outcome was inactive. Also, the “fold change (FC)” value in assay [4] is given as 3.
`CCCCCC(O)CCCN(CCCCCCC(=O)O)S(C)(=O)=O` (racemic) gave a median effective dose (ED50) in the assay on Platelet [1] of 6 mg/kg. Further, the “fold change (FC)” value in assay [5] was 40; in assay [3], 56; in assay [4] it was 61.
Consider `CC(=O)C(CCCCCCC(=O)O)CCCC(O)COc1cccc(C(F)(F)F)c1` (configuration not stated), for which the ED50 with Platelet [1] was above 10 mg/kg. Further, the result in the assay filed under Mus musculus [6] and in the assay listed under Mus musculus [7] was inactive.
The molecule `CC(=O)C(C/C=C\CCCC(=O)O)CCCC(O)COc1ccc(F)cc1` (configuration not stated) gave an ED50 in the assay on Platelet [1] of 0.09 mg/kg. In addition, the outcome in the assay listed under Mus musculus [6] was inactive. Also, the “fold change (FC)” value in assay [4] was 2.
In the case of `CC(=O)C(CCCCCCC(=O)O)CCCC(O)COc1ccc(F)cc1` (configuration not stated), the 50% effect level with Platelet [1] (ED50) was put at a dose of 0.5 mg/kg. Moreover, the result in the assay listed under Mus musculus [6] was inactive. In assay [4], the “fold change (FC)” value is given as 4.
In the case of `CCCCCC(O)CCCC(CCCCCCC(=O)O)C(C)=O` (mixture of isomers), the ED50 in the assay with Platelet [1] stood at 6.5 mg/kg. Also, the “fold change (FC)” value in assay [5] is 11; in assay [3], 14; in assay [4], 23.
Take `CC(O)C(CCCCCCC(=O)O)CCCC(O)COc1ccc(F)cc1` (configuration not stated): the ED50 in the assay with Platelet [1] is 1 mg/kg. Also, the result in the assay filed under Mus musculus [6] was inactive. In assay [4], the “fold change (FC)” value was 3.
As to `CS(=O)(=O)N(CCCCCCC(=O)O)CCCC(O)COc1ccc(Cl)cc1` (configuration not stated), the ED50 in the assay with Platelet [1] was 10 mg/kg. Also, the results for the “fold change (FC)” value in assay [5], in assay [3] and in assay [4] were 8, 21 and 31, respectively.
`CC(O)C(CCCCCCC(=O)O)CCCC(O)COc1ccc(C(F)(F)F)cc1` (configuration not stated) returned an ED50 in the assay on Platelet [1] of 1 mg/kg. In addition, the outcome in the assay filed under Mus musculus [6] and in the assay filed under Mus musculus [7] was inactive.
Take `CS(=O)(=O)N(CCCCCCC(=O)O)CCCC(O)COc1ccccc1` (configuration not stated): the ED50 in the assay on Platelet [1] is 1 mg/kg. For the same molecule, the result in the assay filed under Mus musculus [6] was inactive. Moreover, in assay [4], the “fold change (FC)” value was 3.
Turning to `CS(=O)(=O)N(CCCCCCC(=O)O)CCCC(O)COc1cccc(Cl)c1` (configuration not stated), it took a dose of 1 mg/kg to reach the 50% effect level in the assay with Platelet [1] (ED50). In the assay filed under Mus musculus [6], the outcome was inactive. The “fold change (FC)” value in assay [4] was determined as 5.
With `CC(O)C(CCCCCCC(=O)O)CCCC(O)COc1cccc(Cl)c1` (configuration not stated), the 50% effect level in the assay with Platelet [1] (ED50) was put at a dose of 7.5 mg/kg. In the assay filed under Mus musculus [6], the result was inactive. In addition, the “fold change (FC)” value in assay [4] was 2.
As to `Cc1ccc(OCC(O)CCCN(CCCCCCC(=O)O)S(C)(=O)=O)cc1` (configuration not stated), it took a dose of 5 mg/kg to reach the 50% effect level in the assay with Platelet [1] (ED50). Further, the “fold change (FC)” value is 4 in assay [5], 11 in assay [3] and 16 in assay [4].
`CS(=O)(=O)N(CCCCCCC(=O)O)CCCC(O)COc1cccc(F)c1` (configuration not stated) gave an ED50 in the assay with Platelet [1] of 1 mg/kg. Moreover, the results for the “fold change (FC)” value in assay [3] and in assay [4] were 2 and 4, respectively.
For `CS(=O)(=O)N(C/C=C\CCCC(=O)O)C/C=C/C(O)COc1ccc(F)cc1` (configuration not stated), in the assay with Platelet [1], the 50% effect level (ED50) was put at a dose of 0.01 mg/kg. Further, the “fold change (FC)” value is 2 in assay [5], 4 in assay [3] and 11 in assay [4].
The molecule `CC(=O)C(CCCCCCC(=O)O)CCCC(O)COc1ccccc1OCc1ccccc1` (configuration not stated) registered an ED50 in the assay with Platelet [1] above 10 mg/kg. Moreover, the outcome in the assay filed under Mus musculus [6] and in the assay filed under Mus musculus [7] was inactive.
As to `CS(=O)(=O)N(CCCCCCC(=O)O)CCCC(O)CS(=O)(=O)c1ccc(F)cc1` (configuration not stated), the ED50 in the assay with Platelet [1] is above 10 mg/kg. Moreover, the result in the assay filed under Mus musculus [6] was inactive. Also, in assay [4], the “fold change (FC)” value worked out at 3.
For the molecule `CS(=O)(=O)N(CCCCCCC(=O)O)CCCC(O)CSc1ccc(F)cc1` (configuration not stated), the ED50 with Platelet [1] came to 6 mg/kg. Also, the “fold change (FC)” value came to 6 in assay [5], 14 in assay [3] and 18 in assay [4].
Regarding `CCCCC[C@H](O)/C=C/[C@H]1[C@H](O)CC(=O)[C@@H]1CCCCCCC(=O)O` [ALPROSTADIL], in assay [5], the “fold change (FC)” value is 60. The molecule also had an ED50 in the assay with Platelet [8] of 0.02 mg/kg.
Take `CS(=O)(=O)N(C/C=C\CCCC(=O)O)C/C=C/C(O)COc1cccc(C(F)(F)F)c1` (configuration not stated): it took a dose of 5 mg/kg to reach the 50% effect level with Platelet [1] (ED50). Besides, the result in the assay listed under Mus musculus [6] and in the assay listed under Mus musculus [7] was inactive.
In the assay on Platelet [1], `CC(O)C(CC#CCCCC(=O)O)CCCC(O)COc1ccc(F)cc1` (configuration not stated) displayed an ED50 of 0.04 mg/kg. Moreover, the result in the assay listed under Mus musculus [6] was inactive. In addition, in assay [4], the “fold change (FC)” value was 2.
`CC(O)C(CCCCCCC(=O)O)CCCC(O)COc1ccccc1F` (configuration not stated): the ED50 with Platelet [1] amounted to 7.5 mg/kg. For the same molecule, the outcome in the assay listed under Mus musculus [6] and in the assay listed under Mus musculus [7] was inactive.
For the molecule `CC(=O)Oc1ccccc1C(=O)O` [ASPIRIN], in the assay with Platelet [1], the ED50 stood at 4.5 mg/kg.
As for `CC(=O)C(CCCCCCC(=O)O)CCCC(O)COc1ccc(C(C)(C)C)cc1` (configuration not stated), the ED50 in the assay on Platelet [1] was determined as 10 mg/kg. For the same molecule, the outcome in the assay filed under Mus musculus [6] and in the assay filed under Mus musculus [7] was inactive.
For `CC(=O)C(CCCCCCC(=O)O)CCCC(O)COc1ccccc1O` (configuration not stated), the ED50 in the assay with Platelet [1] is 5 mg/kg. For the same molecule, the result in the assay filed under Mus musculus [6] and in the assay listed under Mus musculus [7] was inactive.
In the assay on Platelet [1], `CC(=O)C(CC#CCCCC(=O)O)CCCC(O)COc1ccc(F)cc1` (configuration not stated) registered an ED50 of 0.25 mg/kg. The outcome in the assay listed under Mus musculus [6] and in the assay filed under Mus musculus [7] was inactive.
